Screening data: PubChem BioAssay, Broad Institute
PGC1a acetyl inh – lowers PGC1a acetylation signal in U2OS cells | AlphaScreen anti-acetyl-lysine; with virally co-expressed GCN5 acetyltransferase | inhibition, % at 15.6 µM | hit rate 0.17% among 350,000 | AID 651687;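 active means every replicate shows inhibition of at least 40%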;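 further: 0% = neutral control wells and 100% = positive control wells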
DENV2 CPE rescue – inhibitors of DENV2 cytopathic effect | DENV2-infected cells, cytopathic effect rescue, plate reader | CPE inhibition, % at 9.99 µM | hit rate 1.7% among 350,000; in the data active means CPE inhibition above about 20%, passing the limit was not always enough; tested in BHK-21 cells;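 further: 0% = median of neutral control wells and 100% = median of positive control wells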
Cneo AK release – causes C. neoformans cell lysis; adenylate kinase release luminescence, 4 h; normalised: neutral wells 0, clomiphene wells 100; lysis activity, % at 15 µM; hit rate 0.2% among 360,000; AID 651654;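 active means mean lysis activity across replicates of at least 80%, whatever share of replicates individually reach that level; inactive means mean lysis activity below 80%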
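Material: C. neoformans cells | Amount: Yeast cell density of 5 × 10^6 cells/mL | Medium: Fresh YPD growth medium | Dosing: Single dose | Times: Static 4 h at 37 °C with compound, 1 h detection | Detection: AK luminescence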
CFTR F508del cor – CFTR F508del correction in bronchial cells. CFBE cells, YFP halide quenching; stimulated with forskolin plus potentiator P3; % fluorescence drop versus neutral controls. activity (quench increase), % at 7.58 µM. hit rate 0.36% among 350,000. AID 720511;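 active means mean added fluorescence quench of at least 8% versus neutral control, with both replicates also reaching 8%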;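 further: cells transiently co-express mutant CFTR-F508del with the halide-sensitive YFP; corrector assay measuring rescue of mutant channel to the surface after 24 h compound exposure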
FN deposition inh – fibronectin deposition inhibition; AH1F fibroblasts, Alexa488-fibronectin deposition fluorescence, overnight; inhibition, % at 12.6 µM; hit rate 0.086% among 350,000;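 active means mean inhibition across replicates of 30% or more, regardless of how many single replicates reach that level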;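 further: positive control wells lacked labelled fibronectin entirely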
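material = AH1F fibroblast monolayer depositing Alexa488-labelled fibronectin into matrix | amount = 10000 AH1F cells/well | buffer or medium = DMEM plus 2% serum, read in PBS | incubation = 1 h cell adhesion before compound, then overnight fibronectin incubation | detection = fluorescence at 485 nm excitation, 525 nm emission | evaluation = percent inhibition as loss of matrix-bound fibronectin fluorescence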
XiGFP reactiv – X-chromosome reactivation activator; XiGFP mouse fibroblasts, % GFP-positive cells imaging, 3 d; cells co-treated with 5-aza-dC sensitizer; scaled so ellipticine positive control = 100%; activation, % at 7.58 µM; hit rate 0.055% among 360,000;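 active means mean normalized replicate activation at least 10% and every replicate at or above 10%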;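 further: 0% = median of on-plate neutral control wells and 100% = ellipticine 6 µM median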
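System: 68-5-11 XiGFP fibroblast line | Buffer or medium: DMEM containing 5-aza-dC | Compound: Single point | Times: Compounds 3 days, fix/stain 15 min at room temperature | Benchmarks: Positive control ellipticine, 6 µM final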
* = called active by the depositor; ? = inconclusive; nt = not tested or not shown; ! = repeats disagree. This is a sample that favours compounds with a hit; in the whole collection about 1.9% have one here.

SMILES | PGC1a acetyl inh | DENV2 CPE rescue | Cneo AK release | CFTR F508del cor | FN deposition inh | XiGFP reactiv
CCC(=O)Nc1ccc2c(c1)C(=O)N(C)[C@H]1CC[C@@H](CC(=O)N[C@@H](C)c3ccccc3)O[C@H]1CO2 | 4.2 | 70.6* | 12.7 | -1.0 | -8.1 | 0.1
C[C@H]1CN([C@@H](C)CO)C(=O)CCCn2cc(nn2)CO[C@@H]1CN(C)Cc1ccc(C(F)(F)F)cc1 | -0.8 | 7.9 | 81.9* | -4.6 | -0.6 | 0.0
O=C1C=CC2(C=C1)O[C@H](Cc1ccccc1)[C@@H](Cc1ccccc1)O2 | ? | -8.6 | nt | -6.2 | 41.4* | 0.7
C[C@@H]1CN([C@@H](C)CO)C(=O)c2cc(NC(=O)Nc3ccc(F)cc3)ccc2O[C@@H](C)CCCCO[C@H]1CN(C)C(=O)c1ccccc1 | 2.2 | -7.5 | -3.0 | 0.9 | nt | -1.1
COc1ccc([C@@H]2CC=C(C(=O)O)[C@H](c3ccccc3F)N2S(=O)(=O)c2ccc(C)cc2)cc1OC | nt | 35.6* | 3.2 | -0.3 | -10.6 | 0.3
Cc1cc(C)n(-c2nnc(Cl)c3ccccc23)n1 | -46.1 | 22.9* | nt | -0.3 | -1.7 | 0.3
COCC(=O)Nc1ccc2c(c1)[C@H]1C[C@@H](CC(=O)N[C@H](C)c3ccccc3)O[C@@H](CO)[C@H]1O2 | 0.5 | -4.0 | 3.2 | -1.9 | -12.3 | 0.3
Cc1nc2ccc(C(=O)Nc3cccc(NS(C)(=O)=O)c3)cn2c1N(C)C(=O)CCc1ccccc1 | nt | -6.8 | -0.6 | 0.6 | 0.3 | 0.0
O=C(NCc1cccnc1)/C(=C\c1ccc(-c2ccc(Cl)c(Cl)c2)o1)S(=O)(=O)c1ccccc1 | 59.2* | 2.9 | -5.1 | -7.3 | 31.2* | 1.1
C[C@@H]1CN([C@H](C)CO)C(=O)c2cccc(NS(=O)(=O)c3ccccc3)c2O[C@@H]1CN(C)C(=O)Nc1ccc(F)cc1 | 3.2 | 33.6* | 1.1 | 2.9 | nt | 0.0
CCCCCc1c(-c2ccccc2OC)ncn1CCc1ccccc1OC | nt | 26.3* | nt | 1.3 | 13.5 | 0.2
O=[N+]([O-])c1cccc2c(S(=O)(=O)N3CCOCC3)cccc12 | nt | 14.9 | 0.0 | 2.7 | -3.7 | 0.2
CC1(S(=O)(=O)O)CC(=O)c2ccccc2C1=O (stereo not drawn) | 4.9 | -6.4 | -2.9 | 8.1* | -2.2 | 0.4
COc1ccc(CN(C)C[C@H]2OCCCC[C@H](C)Oc3ccc(NS(=O)(=O)c4cn(C)cn4)cc3C(=O)N([C@H](C)CO)C[C@@H]2C)cc1 | -2.2 | -6.5 | 57.6 | 0.4 | nt | -0.3
O=C(OCC#CCSc1nnc(-c2cccc3ccccc23)o1)c1ccc(Cl)cc1 | 4.8 | -3.9 | 2.0 | -1.2 | -1.8 | 0.0
Cc1noc(C)c1S(=O)(=O)N(C)C[C@H]1OCCCC[C@H](C)Oc2ccc(NC(=O)Nc3ccc(F)cc3)cc2C(=O)N([C@@H](C)CO)C[C@@H]1C | -2.2 | 72.8* | 5.4 | -0.1 | -2.9 | -0.1
COc1ccc(S(=O)(=O)N[C@H]2CC[C@@H](CCNC(=O)CN3CCOCC3)O[C@H]2CO)cc1 | 3.4 | 94.0* | 0.4 | -1.0 | -3.9 | 0.1
C/C=C(/C)C(=O)Nc1cccc(C2=NOC3(C2)C[C@H](C(N)=O)N(C(=O)c2ccccc2)C3)c1 (stereo partly drawn) | -1.6 | 15.4 | 2.9 | -0.7 | 3.7 | -0.1
COCCNC(=O)C[C@H]1CC[C@H]2[C@@H](COc3ccc(NC(=O)C4CCOCC4)cc3C(=O)N2C)O1 | -2.3 | -6.1 | -3.4 | -0.7 | -5.9 | 0.0
C[C@@H]1CCCCO[C@H](CN(C)C(=O)c2ccccc2)[C@@H](C)CN([C@@H](C)CO)C(=O)c2cc(NC(=O)c3ccccc3)ccc2O1 | 36.4 | -0.5 | 96.4* | -1.2 | -4.4 | 0.0
COCC(=O)Nc1ccc2c(c1)OC[C@@H](C)NC[C@H](C)[C@H](OC)CN(C)C2=O | nt | 30.0* | -11.2 | nt | 5.5 | 0.7
CN(C)CC(=O)N1[C@@H](C#N)[C@@H](c2ccc(C#CC3CCCC3)cc2)[C@@H]1CO | -20.2 | 39.3* | 0.7 | 1.9 | -19.3 | 0.0
COC(=O)c1cc2c(=O)c3ccccc3oc2nc1C | 1.4 | -3.3 | 0.6 | -1.7 | -2.7 | 0.1
C[C@@H]1CN([C@H](C)CO)C(=O)c2ccccc2-c2ccccc2CO[C@@H]1CN(C)S(C)(=O)=O | -1.5 | -0.2 | -0.5 | -1.7 | 0.7 | -0.4
CC(C)c1ccc(NC2CCCN(C(=O)c3cccc(N4CCNC4=O)c3)C2)cc1 (stereo not drawn) | -18.1 | 29.1* | -2.3 | -0.3 | -1.3 | 0.2
SMILES | PGC1a acetyl inh | DENV2 CPE rescue | Cneo AK release | CFTR F508del cor | FN deposition inh | XiGFP reactiv
Cc1noc(C)c1S(=O)(=O)N(C)C[C@@H]1OCCCC[C@@H](C)Oc2ccc(NS(=O)(=O)c3ccc(Cl)cc3)cc2C(=O)N([C@@H](C)CO)C[C@H]1C | -18.2 | 35.7* | 3.1 | 2.8 | nt | -0.8
C[C@@H]1CCCCO[C@@H](CN(C)C(=O)c2ccccc2)[C@H](C)CN([C@H](C)CO)C(=O)c2cc(NC(=O)C3CCCCC3)ccc2O1 | 13.9 | 2.1 | 0.2 | 2.2 | nt | -0.4
C[C@@H]1CN([C@H](C)CO)S(=O)(=O)c2ccc(-c3ccccc3F)cc2O[C@H]1CN(C)Cc1ccncc1 | 1.3 | 29.4* | -3.7 | 7.5 | 4.1 | 0.4
CNC[C@H]1Oc2ccc(N)cc2C(=O)N(C)C[C@H]1C | nt | nt | nt | nt | 7.8 | 0.0
O=C(O)Cn1nc(-c2ccccc2)cc1-c1ccccc1 | 18.8 | 80.1* | 0.4 | -5.1 | 0.7 | 0.7
COc1cc2c(cc1NC(=O)/C=C/c1ccc([N+](=O)[O-])cc1)oc1ccccc12 | -1.8 | 38.5* | -2.1 | -5.6 | 3.2 | 0.2
COc1ccc(NC(=O)N(C)C[C@H]2Oc3c(NS(=O)(=O)c4cn(C)cn4)cccc3C(=O)N([C@@H](C)CO)C[C@H]2C)cc1 | -4.1 | 3.7 | 17.8 | 0.5 | nt | 0.1
CCCNC(=O)N1CC2(CN(CC3CCCCC3)C2)c2c(n(C)c3cc(OC)ccc23)[C@H]1CO | -0.8 | -10.8 | nt | 9.3* | -8.3 | 0.0
O=Cc1s/c(=N\S(=O)(=O)c2ccccc2)n(CCCCl)c1Cl | nt | nt | nt | -4.9 | 52.3* | 2.9
COc1cc(OC)cc(-c2cc3ccc(OC)cc3cn2)c1 | -10.6 | ? | -11.6 | 10.2* | 5.8 | 0.6
CC(=O)Nc1ccc2ccccc2c1 | -7.4 | nt | -3.4 | nt | nt | nt
